Experimental data from ChEMBL document CHEMBL2321657, “In vitro efficiency of 9-(N-cinnamoylbutyl)aminoacridines against blood- and liver-stage malaria parasites” (Bioorg Med Chem Lett, 2013).

Experiments:
Plasmodium falciparum = experiment: Antiplasmodial activity against ring stage of CQ-resistant Plasmodium falciparum W2 after 48 hrs by flow cytometric analysis; type: functional, organism-based; conditions: W2, 48 h
Plasmodium berghei [1] = experiment: Ratio of primaquine IC50 to compound IC50 for liver stage of Plasmodium berghei; type: functional
Plasmodium berghei [2] = experiment: Antiplasmodial activity against liver stage of Plasmodium berghei expressing GFP-Luc infected in HuH7 cells incubated at 1 hr prior to infection followed by compound replenisment at 24 hrs post-infection measured after 48 hrs by Alamar blue assay; type: functional, organism-based; conditions: Huh-7, in the assay text read “luciferase bioluminescence assay” for “Alamar blue assay”
In short: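 Huh7 human hepatoma cells infected with firefly luciferase-expressing P. berghei sporozoites in the presence of compound. Liver-stage infection load read as bioluminescence of cell lysates 48 h after infection. Primaquine included as the liver-stage reference.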

Huh-7 = experiment: Cytotoxicity against human HuH7 cells up to 5 uM after 48 hrs by cell confluence analysis; type: cell-based; conditions: huh-7, 48 h

Structure (SMILES) | IC50 (Plasmodium falciparum) [nM] | Ratio IC50 (Plasmodium berghei [1]) | IC50 (Plasmodium berghei [2]) [nM] | Activity (Huh-7)
O=C(/C=C/c1ccccc1)NCCCCNc1c2ccccc2nc2ccccc12 | 892 | – | – | –
Cc1ccc(/C=C/C(=O)NCCCCNc2c3ccccc3nc3ccccc23)cc1 | 225 | – | – | –
CC(C)c1ccc(/C=C/C(=O)NCCCCNc2c3ccccc3nc3ccccc23)cc1 | 126 | – | – | –
COc1ccc(/C=C/C(=O)NCCCCNc2c3ccccc3nc3ccccc23)cc1 | 138 | 3 | 3200 | Non-toxic
O=C(/C=C/c1cccc(F)c1)NCCCCNc1c2ccccc2nc2ccccc12 | 345 | – | – | –
O=C(/C=C/c1ccc(F)cc1)NCCCCNc1c2ccccc2nc2ccccc12 | 145 | – | – | Non-toxic
O=C(/C=C/c1cccc([N+](=O)[O-])c1)NCCCCNc1c2ccccc2nc2ccccc12 | 142 | – | – | –
CCN(CC)CCCC(C)Nc1ccnc2cc(Cl)ccc12 (stereo not drawn) [CHLOROQUINE] | – | – | > 15000 | –
COc1cc(NC(C)CCCN)c2ncccc2c1 (stereo not drawn) [PRIMAQUINE] | – | – | 8000 | –
